Paper PMC10630944 (Molecular Pharmaceutics, 2023)

Legend:
[1] = In vitro stability in mouse serum; type: in vitro ADME; details: room temperature, 24 h of incubation, iTLC, average of three independent samples
[2] = Adverse effects in SCLC tumor-bearing mice; type: in vivo, BALB/c nude mice
In short: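 H446 cells (1 × 10^7 in 0.2 mL PBS) were implanted s.c. in the left shoulder of male BALB/c nude mice aged 4–5 weeks (20 ± 1 g). Mice were randomized at 2 weeks and given i.v. tail-vein PBS, unlabeled peptide 5 mg/kg, or test compound (370 kBq, 1110 kBq, or 370 kBq on days 0, 3 and 7). Body weight was followed for 30 days. Blood counts were taken on days 14 and 28 (n = 4). ALT, AST, BUN and Cr were measured on day 28. Liver, spleen, kidney, stomach and lung were H&E-stained at day 30.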

H446 cells [3] = test: DNA damage, γH2AX imaging and Western blot, H446 cells; type: cell-based, human
In short: (§1)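 Cells (5 × 10^4/well) were exposed for 2 h to PBS, unlabeled peptide, free 211At or test compound (1.85, 3.7, 18.5, 37 kBq), then recovered 24 h in fresh medium. For imaging, cells were fixed, permeabilized and stained with mouse anti-γH2AX (1:800). For blotting, RIPA lysates (BCA-normalized) were run on 10% SDS-PAGE and transferred to PVDF. Blocking was 5% milk for 1 h, anti-γH2AX was applied at 4 °C for 12 h, with ECL detection and GAPDH as loading control.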

H446 cells [4] = test: Cellular uptake / binding ratio, H446 cells; type: cell-based, human
In short: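 Cells were grown in RPMI-1640 with 10% FCS at 37 °C and 5% CO2. Suspensions of 5 × 10^6 cells in PBS, in low-bind tubes, got 3.7 kBq and were agitated at 37 °C for 1, 3 or 6 h. Cells were then pelleted and rinsed twice with ice-cold PBS, and pellets and pooled supernatant/washes were gamma-counted. Parallel tubes held unlabeled peptide as blocker for nonspecific binding. Three independent experiments were run in triplicate.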

A549 cells [5] = test: In vitro cytotoxicity; type: cell-based, human; details: 24 h exposure, low-level SSTR2 A549 cells
SCLC tumors (H446) [6] = test: MHC-I and calreticulin expression in SCLC tumors; type: in vivo, BALB/c nude mice; details: 1110 kBq administration group, day 1, 4, and 8
In short: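 In nude mice bearing s.c. H446 tumors, test compound was given i.v. as 1110 kBq once or 370 kBq on days 0, 3 and 7, with PBS controls. Tumors were examined on days 1, 4 and 8 after treatment. MHC-I and calreticulin were stained by immunohistochemistry per manufacturer's instructions, and expression was quantified. Three independent experiments were run in triplicate, reported as mean ± s.d.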

SCLC tumors (H446) [7] = test: Therapeutic efficacy against SCLC; type: in vivo, BALB/c nude mice; details: for tumor growth compared with the PBS control group: n = 6–10
In short: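 Xenografts were s.c. H446 (1 × 10^7 cells) in male BALB/c nude mice, randomized 2 weeks post-inoculation. Tumor size and weight were tracked for 30 days (n = 6–10), and tumor volumes were analysed by one-way ANOVA. At day 30, formalin-fixed tumors had H&E and γH2AX immunofluorescence.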

A549 cells [8] = test: DNA damage, γH2AX imaging and Western blot, A549 cells; type: cell-based, human
In short: as §1

[9] = Biodistribution in SCLC tumor-bearing BALB/c nude mice; type: in vivo
In short: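 H446 cells (1 × 10^7 in 0.2 mL PBS) implanted subcutaneously in left shoulder of male nude mice, 4–5 weeks, 20 ± 1 g. 211At-labelled test compound or free 211At (1110 kBq each) given in parallel via tail vein, n = 4 per group. Killed at 1, 3, 6, 12, 24 h. Tumor, main tissues and whole blood weighed and gamma-counted. Values as %ID/g (thyroid %ID/organ), mean ± s.d.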

[10] = groups A, D (1110 kBq) and E (3 × 370 kBq), day 30
[11] = groups D (1110 kBq) and E (3 × 370 kBq), day 30

N-succinimidyl-3-[^211At]astatobenzoate-Oct [[^211At]SAB-Oct]
radiochemical purity (RCP) after incubation in mouse serum [1]: 93% | liver or kidney biochemical function ([2]; 1110 kBq): did not significantly alter | leukocytopenia or weight loss ([2]; 1110 kBq doses): not observed | leukocytopenia ([2]; 1110 kBq group, day 28): No leukocytopenia | Bun values ([2]; 1110 kBq, day 28, P > 0.05): trend of decreased Bun values | blood cells (leukocyte, lymphocyte, thrombocyte, erythrocyte counts, hematocrit, hemoglobin) ([2]; day 14 and day 28 postinjection, 1110 kBq or multiple dosing, n = 4): no significant change | difference in ALT and AST concentrations between each group ([2]; day 28, P > 0.05, groups A–E): not significant | difference in Bun and Cr concentrations between treatments ([2]; day 28, P > 0.05, groups A–E): not significant | liver H&E [2, 10]: No obvious morphological difference | lung H&E [2, 10]: no obvious abnormalities | kidney H&E [2, 11]: brush border of a few renal tubular epithelial cells was slightly exfoliated | stomach H&E [2, 11]: mild exfoliation of extensive mucosal epithelium | γH2AX protein, Western blot, H446 cells (H446 cells [3]; 1.85, 3.7, 18.5, or 37 kBq): visually increased | level of γH2AX in H446 cells compared to PBS (H446 cells [3]; 18.5 and 37 kBq, ****P < 0.001): distinct dose-dependent increase | binding ratio to H446 cells in comparison to A549 cells (H446 cells [4]; 5 × 10^6 cells in PBS, 3.7 kBq, 37 °C, 1, 3 and 6 h, gamma counter, triplicate): significantly higher | binding ratio to H446 cells with Oct block (H446 cells [4]; 100-fold excesses of unlabeled Oct as blocking agent): markedly decreased | in vitro cytotoxicity to A549 cells (A549 cells [5]): specifically killed SSTR2-positive SCLC cells but not low-level SSTR2 A549 cells | expression of MHC-I and calreticulin in tumor over time (SCLC tumors (H446) [6]): first increasing and then decreasing | tumor cell necrosis in H&E assay (SCLC tumors (H446) [7]; 1110 kBq, day 30, compared with PBS and unlabeled octreotide groups): highest cell necrosis | clusters of γH2AX foci in dissected tumors (SCLC tumors (H446) [7]; 1110 kBq, day 30 after injection): still visible | tumor growth compared with the PBS control group (SCLC tumors (H446) [7]; group C, single i.v. injection 370 kBq, monitored 30 days): significantly inhibited | tumor growth compared with the PBS control group (SCLC tumors (H446) [7]; group D, single i.v. injection 1110 kBq, monitored 30 days): significantly inhibited | tumor growth compared with the PBS control group (SCLC tumors (H446) [7]; group E, 3 times 370 kBq on days 0, 3, and 7, monitored 30 days): significantly inhibited | γH2AX protein expression, Western blot, A549 cells (A549 cells [8]; 1.85, 3.7, 18.5, or 37 kBq): slightly expressed only when the dose reached 18.5 or 37 kBq | level of γH2AX in A549 cells compared to PBS (A549 cells [8]; 37 kBq, ***P < 0.001, still much lower than in H446): slightly higher | uptake in the lung and intestines ([9]; 1110 kBq i.v.): physiologically high uptake | radioactivity uptake in the thyroid ([9]; 1110 kBq i.v., 1 to 24 h): low radioactivity uptake | stomach uptake at 1 h postinjection ([9]; 1110 kBq i.v., 1 h, n = 4, mean ± s.d., gamma counter): 17.99 ± 19.65 % ID/g | maximum tumor uptake ([9]; 1110 kBq i.v., 3 h postinjection, n = 4, mean ± s.d.): 11.46 ± 4.35 % ID/g | radioactivity in all tissues after 24 h ([9]; 1110 kBq i.v., 24 h): Low levels of radioactivity | stomach uptake at 24 h ([9]; 1110 kBq i.v., 24 h, n = 4, mean ± s.d.): 2.87 ± 0.86 % ID/g | deastatination in vivo ([9]; observed in the spleen, lung, and stomach): slight deastatination
